Experimental findings from ChEMBL document CHEMBL1649124, “Genetic variability among ampC genes from acinetobacter genomic species 3” (Antimicrob Agents Chemother, 2009) are described below.

Settings in all cases: Acinetobacter pittii
Data set [1] has as its system CC(=O)OCC1=C(C(=O)O)N2C(=O)[C@@H](NC(=O)Cc3cccs3)[C@H]2SC1. Description: (§1) Activity of Acinetobacter genomosp. 3 isolate 195 ADC-18. The essentials: (§2)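 AmpC genes from AG3 clinical isolates were cloned into pGEX-6P-1 and expressed as GST fusions. The mature enzyme was purified free of GST, giving a 43 kDa SDS-PAGE band of 95% purity. Kinetics were read spectrophotometrically at 25°C in PBS with 20 mg/liter BSA, three repeats. For poor substrates, Km was taken as Ki in competitive assays with Centa as reporter substrate. Vmax came from the Michaelis-Menten equation at six times Km antibiotic.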

For data set [2], the system named is CC(C)(O/N=C(\C(=O)N[C@@H]1C(=O)N2C(C(=O)[O-])=C(C[n+]3ccccc3)CS[C@H]12)c1csc(N)n1)C(=O)O. The data set is described as §1. An outline of the steps:
as §2

In data set [3] the test system is CO/N=C(\C(=O)N[C@@H]1C(=O)N2C(C(=O)O)=C(COC(N)=O)CS[C@H]12)c1ccco1. The data set is described as §1. The essentials:
as §2

Data set [4] has as its system CO[C@@]1(NC(=O)Cc2cccs2)C(=O)N2C(C(=O)O)=C(COC(N)=O)CS[C@@H]21. The description is as §1. An outline of the steps:
as §2

The subject of data set [5] is CC(=O)OCC1=C(C(=O)O)N2C(=O)[C@@H](NC(=O)Cc3cccs3)[C@H]2SC1. Description: (§3) Ratio of Kcat to Km for Acinetobacter genomosp. 3 isolate 195 ADC-18. An outline of the steps: as §2
The test system of data set [6] is CO/N=C(\C(=O)N[C@@H]1C(=O)N2C(C(=O)O)=C(COC(N)=O)CS[C@H]12)c1ccco1. The description is as §3. The essentials: as §2
Data set [7] concerns CO[C@@]1(NC(=O)Cc2cccs2)C(=O)N2C(C(=O)O)=C(COC(N)=O)CS[C@@H]21. The data set is described as §3. An outline of the steps:
as §2

Data set [8] deals with CC(=O)OCC1=C(C(=O)O)N2C(=O)[C@@H](NC(=O)Cc3cccs3)[C@H]2SC1. Nature of the data set: (§4) Activity of Acinetobacter genomosp. 3 isolate 65 ADC-14. The essentials:
as §2

Data set [9] concerns CC(C)(O/N=C(\C(=O)N[C@@H]1C(=O)N2C(C(=O)[O-])=C(C[n+]3ccccc3)CS[C@H]12)c1csc(N)n1)C(=O)O. The description is as §4. The essentials: as §2
Data set [10] relates to CO/N=C(\C(=O)N[C@@H]1C(=O)N2C(C(=O)O)=C(COC(C)=O)CS[C@H]12)c1csc(N)n1. The data set is described as §4. An outline of the steps: as §2
In data set [11] the test system is CO/N=C(\C(=O)N[C@@H]1C(=O)N2C(C(=O)O)=C(COC(N)=O)CS[C@H]12)c1ccco1. The data set is described as §4. The essentials:
as §2

Data set [12] deals with CO[C@@]1(NC(=O)Cc2cccs2)C(=O)N2C(C(=O)O)=C(COC(N)=O)CS[C@@H]21. The description is as §4. The essentials:
as §2

For data set [13], the system named is C[C@H]1[C@H](NC(=O)/C(=N\OC(C)(C)C(=O)O)c2csc(N)n2)C(=O)N1S(=O)(=O)O. The description is as §4. The essentials:
as §2

The subject of data set [14] is CC(=O)OCC1=C(C(=O)O)N2C(=O)[C@@H](NC(=O)Cc3cccs3)[C@H]2SC1. Nature of the data set: (§5) Ratio of Kcat to Km for Acinetobacter genomosp. 3 isolate 65 ADC-14. The essentials: as §2
The subject of data set [15] is CC(C)(O/N=C(\C(=O)N[C@@H]1C(=O)N2C(C(=O)[O-])=C(C[n+]3ccccc3)CS[C@H]12)c1csc(N)n1)C(=O)O. The data set is described as §5. The essentials: as §2
For data set [16], the system named is CO/N=C(\C(=O)N[C@@H]1C(=O)N2C(C(=O)O)=C(COC(C)=O)CS[C@H]12)c1csc(N)n1. The description is as §5. The essentials: as §2
Data set [17] has as its system CO/N=C(\C(=O)N[C@@H]1C(=O)N2C(C(=O)O)=C(COC(N)=O)CS[C@H]12)c1ccco1. The description is as §5. An outline of the steps:
as §2

Data set [18] has as its system CO[C@@]1(NC(=O)Cc2cccs2)C(=O)N2C(C(=O)O)=C(COC(N)=O)CS[C@@H]21. The description is as §5. An outline of the steps: as §2

Turning to “ADC-18 protein (Acinetobacter genomosp. 3) (from UniProt Q0VTS0)”, the Km (in general, the concentration of substrate that gives half-maximal velocity) in data set [1] was found to be 148 µM; in data set [2] it was 84 µM; in [3], 0.27 µM; in data set [4] it was 0.13 µM. For the same substance, the kcat (in general, the maximal rate divided by the concentration of active sites) came to 1420 s⁻¹ in data set [1], 0.02 s⁻¹ in data set [2], 0.48 s⁻¹ in data set [3] and 0.27 s⁻¹ in [4]. The figures for the kcat/Km in [5], in data set [6] and in [7] were 9.57e+06 M⁻¹ s⁻¹, 1.79e+06 M⁻¹ s⁻¹ and 1.99e+06 M⁻¹ s⁻¹, respectively.

For “ADC-14 protein (Acinetobacter genomosp. 3) (from UniProt Q0VTR6)”, the Michaelis constant (Km) in [8] came to 6.73 µM; in data set [9], 26.1 µM; in data set [10], 0.08 µM; in data set [11], 0.02 µM; in [12], 0.02 µM; in data set [13], 6.01 µM. Further, the kcat in [8] was found to be 56.5 s⁻¹; in data set [9] it was 0.01 s⁻¹; in data set [10] it was 0.004 s⁻¹; in data set [11], 0.01 s⁻¹; in data set [12], 0.02 s⁻¹. Moreover, the kcat/Km (in general, the second-order rate constant that governs catalysis at low substrate concentration) in [14] is 8.4e+06 M⁻¹ s⁻¹; in data set [15], 380 M⁻¹ s⁻¹; in data set [16], 48200 M⁻¹ s⁻¹; in data set [17], 529000 M⁻¹ s⁻¹; in data set [18], 941000 M⁻¹ s⁻¹.
